{"source": "ChEMBL document CHEMBL5036309", "about": "“Orally Active Peptide Vector Allows Using Cannabis to Fight Pain While Avoiding Side Effects” (J Med Chem, 2021)", "key": {"HEK293T": {"tested_on": "HEK293T", "assay": "Inhibition of human c-YFP fused CB1R/n-YFP fused 5HT2A receptor heterodimer formation transfected in human HEK293T cells at 4 uM incubated for 4 hrs by BIFC assay", "format": "cell-based", "outline": "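HEK-293T cells were cotransfected 48 h with 5HT2AR-cYFP and CB1R-nYFP (4 μg cDNA each, polyethylenimine), then treated with 4 μM peptide or vehicle for 4 h at 37 °C. Reconstituted YFP Venus was read on 20 μg protein at 530 nm emission with 400 nm excitation, minus the fluorescence of non-expressing cells. Mean ± SEM, n = 10–30.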"}, "BEND3": {"tested_on": "BEND3", "assay": "Induction of BBB translocation in mouse BEND3 cells measured after 24 hrs by fluorescence analysis", "format": "functional, cell-based", "outline": "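5(6)-Carboxyfluorescein-labeled peptides were applied to a transwell BBB model of bEnd.3 cells. Translocation (%) was measured as fluorescence in the basolateral chamber after 24 h, with a trans-BBB peptide as positive control. Barrier integrity was checked afterward by FD4 dextran permeability. Mean ± SEM, n = 3–6, independent cultures on different days.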"}, "Mus musculus [1]": {"tested_on": "Mus musculus", "assay": "Analgesic activity in mouse assessed as pain response at 20 mg/kg, iv pretreated with compound for 30 mins followed by THP addition and measured after 60 mins by hot plate test", "format": "functional, organism-based", "details": "time 90.0 min", "outline": "(§1)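 Mice got peptide or vehicle IV (20 mg/kg) or orally by gavage (5, 10, 20 mg/kg) 30 min before IP THC 10 mg/kg (vehicle 5% ethanol, 5% Cremophor-EL, 90% saline). Latency to jump on a 52 ± 0.5 °C hot plate was read 60 min after THC, with a 240 s cutoff. Mean ± SEM, n = 10–12 (IV) or 5–8 (oral); Fisher LSD.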"}, "Mus musculus [2]": {"tested_on": "Mus musculus", "assay": "Analgesic activity in mouse assessed as pain response at 5 to 20 mg/kg, po pretreated with compound for 30 mins followed by THP addition and measured after 60 mins by hot plate test", "format": "functional, organism-based", "details": "dose 5-20 mg/kg, time 90.0 min", "outline": "as §1"}, "Mus musculus [3]": {"tested_on": "Mus musculus", "assay": "Protection against THP-induced amnesic effect in mouse assessed as reduction in memory impairment at 20 mg/kg, iv pretreated for 30 mins followed by THP addition", "format": "functional, organism-based", "outline": "(§2)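 V-maze novel object recognition. Day 1 was 9 min habituation. Day 2 was 9 min training with two identical objects. Peptide was given IV (20 mg/kg) or orally (5, 10, 20 mg/kg) right after training, then IP THC 3 mg/kg or vehicle 30 min later. The 9 min test came 24 h later with one object replaced. Discrimination index = (novel − familiar)/total exploration time; exploration meant the nose oriented within 2 cm of the object. Fisher LSD.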"}, "Mus musculus [4]": {"tested_on": "Mus musculus", "assay": "Protection against THP-induced amnesic effect in mouse assessed as reduction in memory impairment at 5 to 20 mg/kg, po pretreated for 30 mins followed by THP addition", "format": "functional, organism-based", "details": "dose 5-20 mg/kg", "outline": "as §2"}, "Mus musculus [5]": {"tested_on": "Mus musculus", "assay": "Immunogenicity in CD1 mouse at 100 ug administered for 5 consecutive days and booster dose on day 15 measured upto 19 days by ELISA", "format": "ADME, organism-based", "details": "in vivo, 456 h, time <=19 day, dose 100 µg", "outline": "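Female outbred Hsd:ICR (CD-1) mice (n = 10) got IV peptide 100 μg/dose in PBS + 2% DMSO on 5 consecutive days with a boost on day 15. Controls were KLH conjugate 30 μg (n = 5) and PBS (n = 5). Sera from days 0, 9 and 19 were tested by indirect ELISA on plates coated with peptide-BSA 1 μg/mL, using anti-IgG-HRP, TMB and A450. Titer (log10) = reciprocal of the last dilution above the day-0 serum signal + 2 SD.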"}, "[6]": {"assay": "Drug internalization in mouse BEND3 cells by confocal microscopic analysis", "format": "ADME, cell-based", "outline": "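bEnd.3 mouse brain endothelial cells were exposed to 5(6)-carboxyfluorescein-labeled peptides and counterstained with Hoechst 33342 and CellMask Deep Red membrane stain. Imaging used point-scanning confocal microscopy with a 63× oil objective, 405 nm excitation for the stains and 488 nm for the peptide.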"}}, "note": "Active and inactive are the calls of the source. Square brackets hold non-standard residues; d marks the D form. Peptide text beside a SMILES is read from it."}
{"smiles": "CC[C@@H](C)[C@@H](NC(=O)CNC(=O)[C@@H](C)NC(=O)[C@H](NC(=O)[C@@H](Cc1ccc(O)cc1)NC(=O)[C@@H](C)NC(=O)[C@@H](Cc1ccc(O)cc1)NC(=O)[C@@H](CCSC)NC(=O)[C@@H](Cc1ccc(O)cc1)NC(=O)[C@H](NC(=O)[C@@H](CC(C)C)NC(=O)[C@H](N)Cc1c[nH]c2ccccc12)[C@H](C)CC)C(C)C)C(=O)N[C@H](CC(C)C)C(=O)N[C@H](CCCCN)C(=O)N[C@H](CCCNC(=N)N)C(=O)N[C@H](Cc1c[nH]c2ccccc12)C(N)=O", "note": "(H-[dW][dL][dI][dY][dM][dY][dA][dY][dV][dA]G[dI][dL][dK][dR][dW]-NH2)", "values": [{"measurement": "inhibition", "setting": "HEK293T", "result": "Active"}, {"measurement": "Activity", "setting": "BEND3", "result": "Active"}, {"measurement": "Activity", "setting": "Mus musculus [1]", "result": "Active"}, {"measurement": "Activity", "setting": "Mus musculus [2]", "result": "Active"}, {"measurement": "Activity", "setting": "Mus musculus [3]", "result": "Active"}, {"measurement": "Activity", "setting": "Mus musculus [4]", "result": "Active"}, {"measurement": "Activity", "setting": "Mus musculus [5]", "result": "Non-Toxic"}, {"measurement": "Drug uptake", "setting": "[6]", "result": "Active"}]}
